Data taken from paper PMC11157418 (Clinical and Translational Science, 2024).
Where a SMILES comes first, the peptide text is derived from it. [ ]: non-standard residue; d: D form. Nva = CCC[C@H](N)C(=O)O

What was measured:
[1] = cited from earlier work
[2] = tested on: human induced pluripotent stem (iPS) cell-derived hepatocytes; assay: MTT cytotoxicity assay; format: cell-based; conditions: ALY688 0.5 to 2000 nM, globular adiponectin 1 μg/mL; 4 and 24 h; Figure S1A
Procedure, shortened: (§1)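 iPS cell-derived human hepatocytes were exposed to test compound at 0.5, 1, 100, 500, 1000, 1500 and 2000 nM, to globular adiponectin 1 μg/mL, or to H₂O₂ 500 μM for 4 and 24 h. Viability was quantified by MTT formazan per manufacturer. Experiments were repeated at least three times; mean ± SEM.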

[3] = tested on: human induced pluripotent stem (iPS) cell-derived hepatocytes; assay: LDH release cytotoxicity assay; format: cell-based; conditions: ALY688 0.5 to 2000 nM, globular adiponectin 1 μg/mL; 4 and 24 h; Figure S1B
Procedure, shortened: as §1, with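 “Cytotoxicity” for “Viability”, “quantified as LDH release” for “quantified”, “kit” for “MTT formazan”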

STAM mice = assay: STAM; format: in vivo, C57BL/6N mice
Procedure, shortened: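 Male C57BL/6N mice received 200 μg streptozotocin s.c. at 2 days after birth and were fed HFD (57 kcal% fat) from week 4 to week 9. From week 6 to week 9, mice received saline vehicle or test compound at 0.5 or 5 mg/kg/day, by daily s.c. injection or s.c. osmotic pump (0.25 μL/h); n=6/group. Read-outs were body weight during treatment, and terminal plasma ALT/AST (dry-chemistry analyser) and liver weight. Unpaired two-sided t-test.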

[4] = Pharmacokinetic study after single s.c. injection; format: in vivo, Sprague-Dawley rats; conditions: male, Sprague-Dawley, rat, plasma, sc, 10 mg/kg
Procedure, shortened: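 Male adult Sprague–Dawley rats (two per cage, 22–24°C, 12-h light cycle) received a single s.c. dose of 10 mg/kg. Plasma peptide was measured by LC–MS/MS. PK parameters were computed with values below LLOQ set to zero.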

[5] = tested on: mice with TAA-induced liver injury / CCl4-induced liver fibrosis; conditions: cited from earlier work
CDAHFD-fed mice [6] = assay: Hepatic fibrosis in CDAHF mouse model; format: in vivo, C57BL/6N mice; conditions: 30 mg/kg daily oral; Figure 3a-c
CDAHFD-fed mice [7] = assay: CDAHF diet-induced mouse model of MASH; format: in vivo, C57BL/6N mice; conditions: 30 mg/kg/day oral dosing; Figure 2c-g
Procedure, shortened: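 Male C57BL/6N mice, 8 weeks old, fed a choline-deficient, low-methionine high-fat diet (60 kcal% fat) for 12 weeks. From week 3, obeticholic acid 30 mg/kg was given daily by oral gavage in 0.5% CMC/0.01% Tween-80 for 9 weeks. Vehicle-treated chow-fed mice served as negative controls (n=10/group). End-of-treatment read-outs were serum ALT/AST by commercial kits, liver weight, hepatic TG and H&E NAS scoring.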

liver of CDAHFD-fed mice = assay: Hepatic gene expression in CDAHF mouse model; format: in vivo, C57BL/6N mice; conditions: RT-qPCR, 30 mg/kg oral
[8] = continuous infusion, high dose 5 mg/kg/day, vs control mice

half-life [4] | SMILES | Stability in mouse plasma [1] | Cytotoxicity, MTT assay [2] | Cytotoxicity, LDH release assay [3] | Body weight during the treatment period (STAM mice; 0.5 or 5 mg/kg/day, daily s.c. or osmotic pump, Figure 1b) | Serum ALT level (STAM mice; [8]) | Serum AST level (STAM mice; [8]) | Serum ALT and AST levels (STAM mice; daily s.c. injection, 0.5 or 5 mg/kg/day, vs vehicle) | Effect against TAA-induced liver injury and CCl4-induced liver fibrosis [5] | Hepatic fibrosis by histological examination (CDAHFD-fed mice [6]) | Effect on alleviating MASH (CDAHFD-fed mice [7]) | Hepatic expression of fatty acid oxidation genes (Acot1, Acox1, Cyp4a12) (liver of CDAHFD-fed mice; Figure 4e) | Hepatic expression of fibrosis-related genes (Tgfβ, Col1a1, Timp1) (liver of CDAHFD-fed mice; Figure 4f) | Expression of MASH-induced inflammatory genes (liver of CDAHFD-fed mice; Figure 4g)
27 min | CCC[C@H](NC(=O)[C@@H]1CCCN1C(=O)[C@@H](NC(=O)[C@H](N)CC(N)=O)[C@@H](C)CC)C(=O)N[C@@H](CC(C)C)C(=O)N[C@@H](Cc1ccc(O)cc1)C(=O)N[C@H](CO)C(=O)N[C@@H](Cc1ccccc1)C(=O)N[C@@H](C)C(=O)N[C@H](CO)C(N)=O [ALY688] (H-[dN]IP[Nva]LY[dS]FA[dS]-NH2; N-terminus and C-terminus assumed) | good stability | No toxicity | No toxicity | did not induce change in body weight | slightly lower levels of ALT without statistical significance | significantly reduced | did not affect | liver protective effects |  |  |  |  | 
 | CC[C@H]1[C@@H](O)[C@@H]2[C@H](CC[C@]3(C)[C@@H]([C@H](C)CCC(=O)O)CC[C@@H]23)[C@@]2(C)CC[C@@H](O)C[C@@H]12 [OCA, obeticholic acid] |  |  |  |  |  |  |  |  | protective effects against hepatic fibrosis | did not show beneficial effects | restored | appeared to reduce the expression of most of these fibrotic genes, although without statistical significance | failed to reverse
